Assay results taken from ChEMBL document CHEMBL4196064, “Identification of Pyrazolo[3,4-e][1,4]thiazepin based CYP51 inhibitors as potential Chagas disease therapeutic alternative: In vitro and in vivo evaluation, binding mode prediction and SAR exploration” (Eur J Med Chem, 2018).
In brackets after ≈: the same amount, converted by molar mass. Activity calls are given as the source filed them. The rule behind the calls is not given here.

Key:
[1] = system: Trypanosoma cruzi; experiment: Trypanocidal activity against Trypanosoma cruzi Sylvio X10/7 intracellular amastigotes forms measured every 24 hrs for 96 hrs by time-kill assay; type: functional
[2] = system: Trypanosoma cruzi; experiment: Trypanocidal activity against Trypanosoma cruzi Sylvio X10/7 intracellular amastigotes forms assessed as inhibition of maximum parasite growth measured every 24 hrs for 96 hrs by time-kill assay relative to control; type: functional
[3] = Cytotoxicity against mouse L929 cells assessed as reduction in cell viability after 96 hrs by light microscopic analysis; type: cell-based; details: read-out: LC50
Method in brief: (§1)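 L929 fibroblasts (4x10^3 cells/well) in RPMI 1640 with 10% FBS, incubated at 37°C with increasing concentrations for 96 h. Viability was read with AlamarBlue (6 h incubation, absorbance at 600 nm) and confirmed by light microscopy.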

[4] = Selectivity index, ratio of LC50 for Swiss Webster mouse cardiac cells by prestoblue assay to EC50 for bloodstream trypomastigote stage of Trypanosoma cruzi Y measured after 24 hrs; type: toxicity; details: read-out: Selectivity Index
Method in brief: (§2)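 The ratio is cardiac-cell LC50 (24 h) over the 24 h EC50 against Y-strain bloodstream trypomastigotes. Trypomastigotes (5x10^6/mL) were exposed to 0-50 µM at 37°C in RPMI with 5% FBS. Surviving parasites were counted in a Neubauer chamber, and the EC50 is the concentration halving the parasite number.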

[5] = Cytotoxicity against mouse L929 cells assessed as reduction in cell viability after 96 hrs by Alamarblue assay; type: cell-based; details: read-out: LC50; method in brief: as §1
[6] = system: Trypanosoma cruzi; experiment: Antitrypanosomal activity against Trypanosoma cruzi Tulahuen trypomastigote forms infected in mouse L929 cells assessed as reduction in parasite load after 96 hrs by beta-galactosidase reporter gene assay; type: functional, organism-based; details: L929, 96 h
Method in brief: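 L929 cells infected 2 h with tissue culture-derived Tulahuen β-galactosidase trypomastigotes (10:1 parasite/host cell), rinsed with saline, and left 48 h at 37℃. Increasing non-toxic concentrations applied for 96 h. Absorbance read at 570 nm, % growth inhibition versus untreated cells, EC50 derived; mean ± SD. DMSO not above 0.6 %.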

[7] = system: Trypanosoma cruzi; experiment: Antitrypanosomal activity against bloodstream trypomastigote stage of Trypanosoma cruzi Y infected in Swiss Webster mouse assessed as reduction in parasitemia at 10 mg/kg, ip administered daily on day 5 to 9 post infection relative to control; type: functional
Method in brief: (§3)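 Male Swiss Webster mice (18–20 g) infected i.p. with 10^4 Y strain bloodstream trypomastigotes. Treatment given days 5–9 post infection: test compound i.p. 5–20 mg/kg/day (0.1 mL, DMSO then 20% Trappsol) or Bz 100 mg/kg/day p.o. (3% Tween 80 in water). Controls infected, vehicle only. Parasitemia counted by Pizzi-Brener in 5 µL tail blood; mortality checked daily to 30 days post treatment.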

[8] = system: Trypanosoma cruzi; experiment: Antitrypanosomal activity against bloodstream trypomastigote stage of Trypanosoma cruzi Y measured after 24 hrs by light microscopic analysis; type: functional, organism-based
Method in brief: (§4)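 Y strain bloodstream trypomastigotes from heart puncture of infected mice, at 5x10⁶/mL in RPMI 1640 with 5% FBS. Incubated at 37℃ with 0–50 µM for 2 or 24 h. […] Mean ± SD.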

[9] = system: Trypanosoma cruzi; experiment: Antitrypanosomal activity against bloodstream trypomastigote stage of Trypanosoma cruzi Y infected in Swiss Webster mouse assessed as increase in mouse survival at 5 to 20 mg/kg, ip administered daily on day 5 to 9 measured daily until 30 days post dose relative to control; type: functional, organism-based; method in brief: as §3
[10] = Cytotoxicity against Swiss Webster mouse cardiac cells assessed as reduction in cell viability after 24 hrs by light microscopic analysis; type: cell-based, Cardiac Muscle Cell; details: read-out: LC50
Method in brief: (§5)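 Primary cardiac cells from Swiss Webster mouse embryos, cultured at 37°C in DMEM with 5% FBS, CaCl2, glutamine and chick embryo extract. Uninfected cultures were exposed to increasing concentrations for 24 h. Viability was read with PrestoBlue (5 h incubation, absorbance at 570 nm) and checked by light microscopy for morphology.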

[11] = system: Trypanosoma cruzi; experiment: Antitrypanosomal activity against bloodstream trypomastigote stage of Trypanosoma cruzi Y measured after 2 hrs by light microscopic analysis; type: functional, organism-based; method in brief: as §4
[12] = Selectivity index, ratio of LC50 for Swiss Webster mouse cardiac cells by light microscopic analysis to EC50 for bloodstream trypomastigote stage of Trypanosoma cruzi Y measured after 24 hrs; type: toxicity; details: read-out: Selectivity Index; method in brief: as §2
[13] = Cytotoxicity against Swiss Webster mouse cardiac cells assessed as reduction in cell viability after 24 hrs by prestoblue assay; type: cell-based, Cardiac Muscle Cell; details: read-out: LC50; method in brief: as §5
[14] = system: Trypanosoma cruzi; experiment: Antitrypanosomal activity against Trypanosoma cruzi Tulahuen trypomastigote forms infected in mouse L929 cells assessed as reduction in infection level at 10 to 12 uM after 96 hrs by beta-galactosidase reporter gene assay relative to control; type: functional; set-up: scale not given: the % may be the effect or the level left
Method in brief: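 L929 cells infected 2 h with tissue culture-derived β-galactosidase-expressing Tulahuen trypomastigotes at 10:1 parasite/host cell ratio, rinsed, and held 48 h at 37℃. Single fixed concentration (10-12 µM) then applied, 96 h. Absorbance read at 570 nm; growth inhibition expressed relative to untreated cells. DMSO not above 0.6 %.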

[15] = Selectivity index, ratio of LC50 for mouse L929 cells by Alamarblue assay to EC50 for Trypanosoma cruzi Tulahuen trypomastigote forms; type: toxicity; details: read-out: Selectivity Index
[16] = Selectivity index, ratio of LC50 for mouse L929 cells by light microscopic analysis to EC50 for Trypanosoma cruzi Tulahuen trypomastigote forms; type: toxicity; details: read-out: Selectivity Index
[17] = system: Trypanosoma cruzi; experiment: Antitrypanosomal activity against bloodstream trypomastigote stage of Trypanosoma cruzi Y infected in Swiss Webster mouse assessed as reduction in parasitemia at 5 mg/kg, ip administered daily on day 5 to 9 post infection relative to control; type: functional; method in brief: as §3
[18] = system: Trypanosoma cruzi; experiment: Antitrypanosomal activity against bloodstream trypomastigote stage of Trypanosoma cruzi Y infected in Swiss Webster mouse assessed as reduction in parasitemia at 20 mg/kg, ip administered daily on day 5 to 9 post infection relative to control; type: functional; method in brief: as §3
[19] = molecular target: Sterol 14-alpha demethylase (Trypanosoma cruzi (strain CL Brener)) (UniProt Q7Z1V1); experiment: Inhibition of recombinant Trypanosoma cruzi Tulahuen CYP51 expressed in Escherichia coli JM109 cell membranes assessed as residual activity at 0.05 uM by fluorescence based analysis (reference value: 100%)
Method in brief: (§6)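 Fluorescence-based functional assay using recombinant T. cruzi (Tulahuen) CYP51. […] Residual activity was measured across a concentration series and fitted to a curve to give the IC50.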

[20] = molecular target: Sterol 14-alpha demethylase (Trypanosoma cruzi (strain CL Brener)) (UniProt Q7Z1V1); experiment: Inhibition of recombinant Trypanosoma cruzi Tulahuen CYP51 expressed in Escherichia coli JM109 cell membranes assessed as residual activity at 0.0165 uM by fluorescence based analysis (reference value: 100%); method in brief: as §6
[21] = molecular target: Sterol 14-alpha demethylase (Trypanosoma cruzi (strain CL Brener)) (UniProt Q7Z1V1); experiment: Inhibition of recombinant Trypanosoma cruzi Tulahuen CYP51 expressed in Escherichia coli JM109 cell membranes assessed as residual activity at 0.0005 uM by fluorescence based analysis (reference value: 100%); method in brief: as §6
[22] = molecular target: Sterol 14-alpha demethylase (Trypanosoma cruzi (strain CL Brener)) (UniProt Q7Z1V1); experiment: Inhibition of recombinant Trypanosoma cruzi Tulahuen CYP51 expressed in Escherichia coli JM109 cell membranes assessed as residual activity at 0.005 uM by fluorescence based analysis (reference value: 100%); method in brief: as §6
[23] = molecular target: Sterol 14-alpha demethylase (Trypanosoma cruzi (strain CL Brener)) (UniProt Q7Z1V1); experiment: Inhibition of recombinant Trypanosoma cruzi Tulahuen CYP51 expressed in Escherichia coli JM109 cell membranes assessed as residual activity at 0.5 uM by fluorescence based analysis (reference value: 100%); method in brief: as §6
[24] = molecular target: Sterol 14-alpha demethylase (Trypanosoma cruzi (strain CL Brener)) (UniProt Q7Z1V1); experiment: Inhibition of recombinant Trypanosoma cruzi Tulahuen CYP51 expressed in Escherichia coli JM109 cell membranes assessed as residual activity at 0.17 uM by fluorescence based analysis (reference value: 100%); method in brief: as §6
[25] = molecular target: Sterol 14-alpha demethylase (Trypanosoma cruzi (strain CL Brener)) (UniProt Q7Z1V1); experiment: Inhibition of recombinant Trypanosoma cruzi Tulahuen CYP51 expressed in Escherichia coli JM109 cell membranes assessed as residual activity at 0.00165 uM by fluorescence based analysis (reference value: 100%); method in brief: as §6

Sterol 14-alpha demethylase (Trypanosoma cruzi (strain CL Brener)), sequence (Q7Z1V1 whole entry, looked up): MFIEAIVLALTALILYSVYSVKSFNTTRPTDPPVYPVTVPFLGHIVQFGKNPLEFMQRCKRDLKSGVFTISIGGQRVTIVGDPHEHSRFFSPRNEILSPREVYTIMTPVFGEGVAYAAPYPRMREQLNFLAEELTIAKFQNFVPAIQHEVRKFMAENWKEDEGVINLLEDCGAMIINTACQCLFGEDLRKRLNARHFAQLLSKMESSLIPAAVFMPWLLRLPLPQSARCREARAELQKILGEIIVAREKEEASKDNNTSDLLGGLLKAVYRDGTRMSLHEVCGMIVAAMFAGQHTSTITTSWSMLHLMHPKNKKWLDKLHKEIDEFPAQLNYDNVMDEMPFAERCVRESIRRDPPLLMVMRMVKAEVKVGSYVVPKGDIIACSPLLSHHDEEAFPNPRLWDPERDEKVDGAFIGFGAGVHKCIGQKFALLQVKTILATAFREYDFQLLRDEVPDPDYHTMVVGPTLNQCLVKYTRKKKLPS

CC1CS(=O)(=O)CCN1/N=C/c1ccc([N+](=O)[O-])o1 (stereo unspecified) [NIFURTIMOX]
MIC [1]: 5 µM (≈ 1.44 µg/mL) | Imax [2]: 103%

Cc1cccc(COc2ccc([C@H]3S[C@@H](C)C(=O)Nc4[nH]nc(C)c43)cc2)c1
CC50 at 96 h [3]: 98.9 µM | selectivity ratio at 24 h [4]: 3.2 | CC50 at 96 h [5]: 98.9 µM | EC50 [6]: 2.7 µM | Activity [7]: inactive | EC50 [8]: 20.6 µM | Activity [9]: inactive | CC50 at 24 h [10]: 66 µM | EC50 [11]: > 50 µM | selectivity ratio at 24 h [12]: 3.2 | CC50 at 24 h [13]: 66 µM | Activity [14]: 89.25% | selectivity ratio [15]: 36.6 | selectivity ratio [16]: 36.6 | Activity [17]: inactive | Activity [18]: inactive

C=CCOc1ccc([C@H]2S[C@@H](C)C(=O)Nc3[nH]nc(C)c32)cc1
Activity [14]: 0%

CCCOc1ccc([C@H]2S[C@@H](C)C(=O)Nc3[nH]nc(C)c32)cc1
Activity [14]: 0%

COc1cc([C@H]2S[C@@H](C)C(=O)Nc3[nH]nc(C)c32)ccc1OCc1ccc(Cl)cc1
CC50 at 96 h [3]: 50.6 µM | CC50 at 96 h [5]: 50.6 µM | EC50 [6]: 10.8 µM | EC50 [8]: 39.4 µM | EC50 [11]: > 50 µM | Activity [14]: 53.94% | selectivity ratio [15]: 4.7 | selectivity ratio [16]: 4.7

COc1cc([C@H]2S[C@@H](C)C(=O)Nc3[nH]nc(C)c32)ccc1OCc1ccc(C)cc1
Activity [14]: 1.98%

Cc1n[nH]c2c1[C@@H](c1ccc(OCc3ccc(F)cc3)cc1)S[C@@H](C)C(=O)N2
Activity [14]: 32.42%

CC[C@@H]([C@H](C)O)n1ncn(-c2ccc(N3CCN(c4ccc(OC[C@@H]5CO[C@@](Cn6cncn6)(c6ccc(F)cc6F)C5)cc4)CC3)cc2)c1=O
Activity [19]: 32% | Activity [20]: 71.9% | Activity [21]: 100% | Activity [22]: 92.8% | Activity [23]: 0% | Activity [24]: 0% | Activity [25]: 98.4%

COc1cc([C@H]2S[C@@H](C)C(=O)Nc3[nH]nc(C)c32)ccc1OCc1cccc(Cl)c1
Activity [14]: 39.94%

Cc1ccccc1COc1ccc([C@H]2S[C@@H](C)C(=O)Nc3[nH]nc(C)c32)cc1
CC50 at 96 h [3]: 111 µM | selectivity ratio at 24 h [4]: > 5.2 | CC50 at 96 h [5]: 111 µM | EC50 [6]: 2.2 µM | EC50 [8]: 38.6 µM | CC50 at 24 h [10]: > 200 µM | EC50 [11]: > 50 µM | selectivity ratio at 24 h [12]: > 5.2 | CC50 at 24 h [13]: > 200 µM | Activity [14]: 69.14% | selectivity ratio [15]: 50.4 | selectivity ratio [16]: 50.4

Cc1n[nH]c2c1[C@@H](c1ccc(OC(C)C)cc1)S[C@@H](C)C(=O)N2
Activity [14]: 0%

Cc1n[nH]c2c1[C@@H](c1ccc(OCc3ccccc3F)cc1)S[C@@H](C)C(=O)N2
CC50 at 96 h [3]: > 200 µM | selectivity ratio at 24 h [4]: > 4 | CC50 at 96 h [5]: > 200 µM | EC50 [6]: 5.3 µM | EC50 [8]: > 50 µM | CC50 at 24 h [10]: > 200 µM | EC50 [11]: > 50 µM | selectivity ratio at 24 h [12]: > 4 | CC50 at 24 h [13]: > 200 µM | Activity [14]: 63.64% | selectivity ratio [15]: > 38 | selectivity ratio [16]: > 38

COc1cc([C@H]2S[C@@H](C)C(=O)Nc3[nH]nc(C)c32)ccc1OCc1ccccc1
Activity [14]: 12.02%

COc1cc([C@H]2S[C@@H](C)C(=O)Nc3[nH]nc(C)c32)ccc1OCc1ccccc1C
Activity [14]: 16.43%

COc1cc([C@H]2S[C@@H](C)C(=O)Nc3[nH]nc(C)c32)ccc1OCc1ccccc1Cl
Activity [14]: 27.88%

Cc1n[nH]c2c1[C@@H](c1ccc(OCc3ccc(Cl)cc3)cc1)S[C@@H](C)C(=O)N2
Activity [14]: 14.88%

COc1cc([C@H]2S[C@@H](C)C(=O)Nc3[nH]nc(C)c32)ccc1OCc1cccc(C)c1
Activity [14]: 25.05%

Cc1ccc(COc2ccc([C@H]3S[C@@H](C)C(=O)Nc4[nH]nc(C)c43)cc2)cc1
Activity [14]: 0%

Cc1n[nH]c2c1[C@@H](c1ccc(OCc3cccc(F)c3)cc1)S[C@@H](C)C(=O)N2
CC50 at 96 h [3]: 103 µM | selectivity ratio at 24 h [4]: 3.71 | CC50 at 96 h [5]: 103 µM | EC50 [6]: 5.32 µM | EC50 [8]: 47 µM | CC50 at 24 h [10]: 94 µM | EC50 [11]: > 50 µM | selectivity ratio at 24 h [12]: 3.71 | CC50 at 24 h [13]: 94 µM | Activity [14]: 70.68% | selectivity ratio [15]: 19.4 | selectivity ratio [16]: 19.4
